The source made the active and inactive calls. The calls are words filed in the database; no cut-off is given here.
Assays:
[1] = system: MCF7; test: Antiproliferative activity against human MCF7 cells assessed as reduction in cell viability after 72 hrs by alamar blue assay; assay type: functional, cell-based; settings: MCF7, 72 h
How it was run: (§1)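 Cells seeded at 5 x 10^3/well (MCF-7) or 1 x 10^4/well (HT-29, HEK-293T) and treated after 24 h with serial dilutions (0.001-100 µM) in 1% v/v ethanol vehicle. Alamar Blue 10% v/v added at 72 h, then 3-5 h at 37 °C in the dark; fluorescence ex 530/em 590 nm. Viability relative to vehicle; IC50 from dose-response curves; mean of three experiments in triplicate.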

[2] = system: HT-29; test: Antiproliferative activity against human HT-29 cells assessed as reduction in cell viability after 72 hrs by alamar blue assay; assay type: functional, cell-based; settings: HT-29, 72 h; how it was run: as §1
[3] = Selectivity index, ratio of IC50 for human MCF7 cells to IC50 for human HT-29 cells assessed as reduction in cell viability after 72 hrs by alamar blue assay; assay type: functional
[4] = species: Bos taurus; test: Inhibition of bovine brain tubulin polymerization at 10 uM measured at 30 sec interval for 30 mins in presence of GTP by turbidimetry-based spectrophotometric method
[5] = system: HT-29; test: Antiangiogenic activity in human HT29 cells assessed as reduction in IL-1alpha secretion at 5 uM after 24 hrs by ELISA; assay type: functional, cell-based
How it was run: (§2)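 HT-29 cells at 5 x 10^4 per well, cultured 24 h and then exposed to 5 µM compound. Conditioned medium collected on ice and stored at -80 °C. Cytokines and angiogenic, vascular-injury and chemokine factors measured by multiplex panels with overnight supernatant incubation (Angiogenesis Panel 1 and Vascular Injury Panel 2 same day). Medium undiluted except 1:4 for Vascular Injury Panel 2. Secretion normalised to lysate protein by BCA.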

[6] = system: HT-29; test: Antiangiogenic activity in human HT29 cells assessed as reduction in IL-1beta secretion at 5 uM after 24 hrs by ELISA; assay type: functional, cell-based; how it was run: as §2
[7] = system: HT-29; test: Antiangiogenic activity in human HT29 cells assessed as reduction in VEGF secretion at 5 uM after 24 hrs by ELISA; assay type: functional, cell-based; how it was run: as §2
[8] = system: HT-29; test: Antiangiogenic activity in human HT-29 cells assessed as increase in IL-1RA secretion at 5 uM after 24 hrs by ELISA; assay type: functional, cell-based; how it was run: as §2
[9] = Half life of the compound in phosphate buffer at pH 7.4 by HPLC analysis; assay type: physicochemical
How it was run: (§3)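 Compound stock was 1 mg/mL in mobile phase; 30 µL was diluted into 1 mL phosphate buffer (pH 4, 7.4 or 9) and held at 37 °C. Samples were taken at 0, 5, 30 and 60 min, then hourly to 24 h. Analysis was reverse-phase C18 HPLC with acetonitrile/water mobile phase at 1 mL/min and detection at 254 nm.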

[10] = Half life of the compound in phosphate buffer at pH 9 by HPLC analysis; assay type: physicochemical; how it was run: as §3
[11] = Half life of the compound in phosphate buffer at pH 4 by HPLC analysis; assay type: physicochemical; how it was run: as §3

Structure (SMILES)	IC50 [1] [nM]	IC50 [2] [nM]	Ratio IC50 [3]	other results
COc1ccc([C@H]2[C@H](Oc3ccccc3)C(=O)N2c2cc(OC)c(OC)c(OC)c2)cc1F (relative stereo)	73	155	0.47	
COc1ccc([C@H]2[C@H](Oc3ccccc3)C(=O)N2c2cc(OC)c(OC)c(OC)c2)cc1C	2240	313	7.14	
COc1ccc([C@H]2[C@H](Oc3ccccc3)C(=O)N2c2cc(OC)c(OC)c(OC)c2)cc1Br	818	577	1.42	
COc1ccc([C@H]2[C@H](O)C(=O)N2c2cc(OC)c(OC)c(OC)c2)cc1Cl	12	18	0.67	inhibition [4]: Active
COc1ccc([C@H]2[C@H](O)C(=O)N2c2cc(OC)c(OC)c(OC)c2)cc1I	100	21	4.77	
COc1ccc([C@H]2CC(=O)N2c2cc(OC)c(OC)c(OC)c2)cc1Cl	140	154	0.91	
COc1ccc([C@H]2[C@H](c3ccccc3)C(=O)N2c2cc(OC)c(OC)c(OC)c2)cc1	15	22	0.68	
COc1ccc([C@H]2CC(=O)N2c2cc(OC)c(OC)c(OC)c2)cc1F	22	15	1.47	Activity [5]: inactive; Activity [6]: inactive; Activity [7]: inactive; Activity [8]: Active
C=C[C@@H]1C(=O)N(c2cc(OC)c(OC)c(OC)c2)[C@H]1c1ccc(OC)c(C)c1	328	197	1.67	
COc1ccc([C@H]2CC(=O)N2c2cc(OC)c(OC)c(OC)c2)cc1I	821	260	3.16	
COc1ccc([C@H]2[C@H](Cl)C(=O)N2c2cc(OC)c(OC)c(OC)c2)cc1I	421	190	2.22	
COc1ccc([C@H]2[C@H](c3ccccc3)C(=O)N2c2cc(OC)c(OC)c(OC)c2)cc1Cl	230	24	9.58	
C=C(C)[C@@H]1C(=O)N(c2cc(OC)c(OC)c(OC)c2)[C@H]1c1ccc(OC)c(C)c1	773	358	2.16	
COc1ccc([C@@H]2N(c3cc(OC)c(OC)c(OC)c3)C(=O)C2(Cl)Cl)cc1I	885	251	3.53	
COc1ccc([C@H]2[C@H](N)C(=O)N2c2cc(OC)c(OC)c(OC)c2)cc1F	483	238	2.03	
C=C(C)[C@@H]1C(=O)N(c2cc(OC)c(OC)c(OC)c2)[C@H]1c1ccc(OC)c(Cl)c1	270	480	0.56	
C=C[C@@H]1C(=O)N(c2cc(OC)c(OC)c(OC)c2)[C@H]1c1ccc(OC)c(F)c1	38	37		
COc1ccc([C@H]2[C@H](O)C(=O)N2c2cc(OC)c(OC)c(OC)c2)cc1Br	44	9	4.89	inhibition [4]: Active
COc1ccc([C@@H]2N(c3cc(OC)c(OC)c(OC)c3)C(=O)C2(Cl)Cl)cc1Br	1120	1540	0.73	
COc1ccc([C@H]2[C@H](c3ccccc3)C(=O)N2c2cc(OC)c(OC)c(OC)c2)cc1I	648	355	1.83	half-life [9]: 840 min; half-life [10]: 300 min; half-life [11]: 900 min
C=C(C)[C@@H]1C(=O)N(c2cc(OC)c(OC)c(OC)c2)[C@H]1c1ccc(OC)c(F)c1	323	678	0.48	

Structure (SMILES)	IC50 [1] [nM]	IC50 [2] [nM]	Ratio IC50 [3]	other results
COc1ccc([C@@H]2N(c3cc(OC)c(OC)c(OC)c3)C(=O)C2(Cl)Cl)cc1F	173	117	1.48	
COc1ccc([C@H]2[C@H](c3ccccc3)C(=O)N2c2cc(OC)c(OC)c(OC)c2)cc1Br	651	325	2	
COc1ccc([C@H]2[C@H](Cl)C(=O)N2c2cc(OC)c(OC)c(OC)c2)cc1F	40	15		
COc1ccc([C@H]2[C@H](Cl)C(=O)N2c2cc(OC)c(OC)c(OC)c2)cc1C	433	222	1.95	
C=C[C@@H]1C(=O)N(c2cc(OC)c(OC)c(OC)c2)[C@H]1c1ccc(OC)c(Cl)c1	120	293	0.41	
COc1ccc([C@@H]2N(c3cc(OC)c(OC)c(OC)c3)C(=O)C2(Cl)Cl)cc1C	747	319	2.34	
COc1ccc([C@H]2CC(=O)N2c2cc(OC)c(OC)c(OC)c2)cc1C	317	189	1.68	
COc1ccc([C@H]2[C@H](Oc3ccccc3)C(=O)N2c2cc(OC)c(OC)c(OC)c2)cc1Cl	430	314	1.37	half-life [9]: > 900 min; half-life [10]: > 900 min; half-life [11]: > 900 min
COc1ccc([C@H]2[C@H](N)C(=O)N2c2cc(OC)c(OC)c(OC)c2)cc1Cl	141	167	0.84	half-life [9]: > 1440 min; half-life [10]: > 1440 min; half-life [11]: > 1440 min
COc1ccc([C@H]2CC(=O)N2c2cc(OC)c(OC)c(OC)c2)cc1Br	60	64	0.94	
COc1ccc([C@H]2[C@H](Cl)C(=O)N2c2cc(OC)c(OC)c(OC)c2)cc1Br	603	194	3.12	
COc1ccc([C@H]2[C@H](Oc3ccccc3)C(=O)N2c2cc(OC)c(OC)c(OC)c2)cc1I	208	232	0.9	
COc1ccc([C@H]2[C@H](c3ccccc3)C(=O)N2c2cc(OC)c(OC)c(OC)c2)cc1C	462	153	3.02	
COc1ccc([C@H]2[C@H](Cl)C(=O)N2c2cc(OC)c(OC)c(OC)c2)cc1Cl	91	144	0.63	
C=C(C)[C@@H]1C(=O)N(c2cc(OC)c(OC)c(OC)c2)[C@H]1c1ccc(OC)c(I)c1	1350	1050	1.29	
COc1ccc([C@@H]2N(c3cc(OC)c(OC)c(OC)c3)C(=O)C2(Cl)Cl)cc1Cl	140	154	0.91	
C=C[C@@H]1C(=O)N(c2cc(OC)c(OC)c(OC)c2)[C@H]1c1ccc(OC)c(I)c1	215	306	0.7	
COc1ccc([C@H]2[C@H](c3ccccc3)C(=O)N2c2cc(OC)c(OC)c(OC)c2)cc1O	4	430	0.01	Activity [5]: inactive; Activity [6]: inactive; Activity [7]: inactive; Activity [8]: Active
C=C(C)[C@@H]1C(=O)N(c2cc(OC)c(OC)c(OC)c2)[C@H]1c1ccc(OC)c(Br)c1	284	333	0.83	
C=C[C@@H]1C(=O)N(c2cc(OC)c(OC)c(OC)c2)[C@H]1c1ccc(OC)c(Br)c1	88	91	0.97	
